The values below come from ChEMBL document CHEMBL1150804, “Nonnucleoside inhibitor of measles virus RNA-dependent RNA polymerase complex activity” (Antimicrob Agents Chemother, 2007).

Structures are written as SMILES. pEC50: −log10 of the molar value. Active and inactive are the calls of the source. The rule behind the calls is not given here.

A short description of data set [1]: Selectivity index, ratio of CC50 for african green monkey Vero cells by trypan blue exclusion assay to IC50 for measles virus Edm. It is filed as functional.
A short description of data set [2]: Selectivity index, ratio of CC50 for african green monkey Vero cells by Promega assay to IC50 for measles virus Edm. It counts as functional.
The subject of data set [3] is Measles morbillivirus. Kind of data set: Antiviral activity against measles virus Edm in Vero cells expressing human SLAM assessed as reduction of virus yield. It is filed as functional, organism-based.
Data set [4] can be described thus: Cytotoxicity against african green monkey Vero cells expressing human SLAM by Promega assay. It is filed as cell-based. The conditions noted are these: chlorocebus sabaeus. The essentials:
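LDH-release assay: 12,000 cells/well exposed 24 h at 37°C to twofold compound dilutions (top 150 μM, or 300 μM for one compound), four replicates. Formazan read at 490 nm; % viability = 100 − [(experimental − background)/(maximum − background) × 100]; four experiments.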

The nature of data set [5]: Cytotoxicity against african green monkey Vero cells expressing human SLAM assessed as reduction in viable cells after 30 hrs by trypan blue exclusion assay. It is filed as cell-based. The conditions noted are these: chlorocebus sabaeus. An outline of the steps: (§1)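 Trypan blue exclusion: 2 × 10^5 cells/well with fivefold compound dilutions (top 500 μM), 37°C for 30 h, three replicates per concentration. Detached cells stained with trypan blue 15 min at room temperature; live cells counted on a hemacytometer; expressed vs DMSO controls; three experiments.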

In another data set the test system is Vero. Kind of data set: Cytotoxicity against african green monkey Vero cells expressing human SLAM assessed as reduction in viable cells at 500 uM after 30 hrs by trypan blue exclusion assay. It counts as cell-based. The conditions noted are these: chlorocebus sabaeus. The essentials:
as §1

The test system of another data set is Escherichia phage T7. Kind of data set: Inhibition of Enterobacteria phage T7 polymerase assessed as F protein synthesis by in vitro transcription/translation assay. The essentials:
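Cell-free rabbit reticulocyte lysate with 0.5 μg T7-promoter MV F plasmid, 20 μCi [35S]methionine and 50 μM compound or DMSO, 30°C for 90 min. Products separated on 12% SDS gels and autoradiographed. Control: plasmid with F gene reversed relative to the T7 promoter.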

The subject of data set [6] is Measles morbillivirus. Kind of data set: Antiviral activity against measles virus assessed as inhibition of viral H and F protein-mediated cell-cell fusion. It counts as functional, organism-based. The essentials:
(§2)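 Cells (6 × 10^5/well) transfected with 4 μg each of MV H and F plasmids; at 4 h moved into wells with twofold compound dilutions (top 150 μM). Fusion scored microscopically, photographed at 24 h; at 48 h syncytium-linked cytotoxicity measured by LDH-release assay, % vs DMSO; four replicates.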

The test system of data set [7] is Measles morbillivirus. Kind of data set: Antiviral activity against measles virus assessed as reduction of virus yield at 15 uM administered 12 hrs postinfection. Details: scale not given: the % may be the effect or the level left. It is filed as functional. The essentials: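 One-step time-of-addition: 3 × 10^5 cells infected with MV at MOI 1.0 PFU/cell; compound (15 μM final) added at set times postinfection; DMSO controls. At 20 h postinfection, cell-associated virus harvested and titered by TCID50; two experiments.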

The subject of data set [8] is Measles morbillivirus. Kind of data set: Antiviral activity against measles virus genotype C assessed as reduction of virus yield. It is filed as functional, organism-based. The essentials: (§3)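 Clinical MV isolates (grown on Vero-SLAM) infected at MOI 0.1 PFU/cell into 4 × 10^5 cells with threefold compound dilutions (top 37.5 μM) or DMSO at 37°C. At 36 h, cell-associated virus titered by TCID50; EC50 at 50% of DMSO yield; two experiments.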

Data set [9] deals with Measles morbillivirus. Kind of data set: Antiviral activity against measles virus Alaska assessed as reduction of virus yield in presence of 10 mg/ml BSA. It counts as functional, organism-based. An outline of the steps:
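Specificity test with MV-Alaska: 4 × 10^5 cells infected in serum-free medium at MOI 0.1 or 0.5 PFU/cell with fourfold dilutions (top 12.5 μM), with or without BSA at 10 mg/ml final.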

The test system of data set [10] is Measles morbillivirus. Kind of data set: Antiviral activity against measles virus assessed as inhibition of virus mediated cytopathogenicity at 15 uMby syncytium formation assay. It is filed as functional, organism-based. The conditions noted are these: 15 uM. On the technique in general: Protection from cytopathic effect is a common read-out in antiviral testing.

In data set [11] the test system is Measles virus genotype D6. Kind of data set: Antiviral activity against measles virus genotype D6 assessed as reduction of virus yield. It is filed as functional, organism-based. The conditions noted are these: Measles morbillivirus. The essentials: as §3
Data set [12] deals with Measles morbillivirus. Kind of data set: Antiviral activity against measles virus genotype H2 assessed as reduction of virus yield. It is filed as functional, organism-based. The essentials: as §3
Data set [13] concerns BSR T7/5. Kind of data set: Inhibition of measles virus RNA-dependent RNA polymerase complex activity in BSR T7/5 cells assessed as CAT promoter expression by minireplicon assay. It is filed as cell-based. The conditions noted are these: Measles morbillivirus. The essentials:
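BSR T7/5 cells (5 × 10^5) transfected with MV L (0.24 μg), N (0.94 μg), P (0.29 μg) plasmids plus 2 μg CAT minigenome; controls lacked L. At 2 h, threefold compound dilutions (top 30 μM) or DMSO added.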

For data set [14], the system named is Measles morbillivirus. The data set can be described thus: Antiviral activity against measles virus Edm in Vero cells expressing human SLAM assessed as reduction of virus yield preincubated in culture medium for 24 hrs. It is filed as functional, organism-based.
In data set [15] the test system is Measles morbillivirus. Kind of data set: Antiviral activity against measles virus genotype G2 assessed as reduction of virus yield. It counts as functional, organism-based. An outline of the steps: as §3
Data set [16] has as its system Measles morbillivirus. Kind of data set: Antiviral activity against measles virus assessed as inhibition of viral H and F protein-mediated cell-cell fusion at 150 uM. It counts as functional, organism-based. An outline of the steps:
as §2

A further data set relates to Measles virus genotype A. The data set can be described thus: Antiviral activity against measles virus genotype A assessed as reduction of virus yield. It is filed as functional, organism-based. The following applies: Measles morbillivirus. An outline of the steps: as §3
In data set [17] the test system is Measles morbillivirus. The data set can be described thus: Antiviral activity against measles virus genotype G3 assessed as reduction of virus yield. It is filed as functional, organism-based. An outline of the steps:
as §3

The test system of data set [18] is Human parainfluenza virus 2. The data set can be described thus: Antiviral activity against human parainfluenza virus 2 assessed as reduction of virus yield at 75 uM. It counts as functional, organism-based. The following applies: Human orthorubulavirus 2.
For data set [19], the system named is BSR T7/5. The data set can be described thus: Inhibition of Nipah virus RNA-dependent RNA polymerase complex activity in BSR T7/5 cells assessed as CAT promoter expression by minireplicon assay. The conditions noted are these: Henipavirus nipahense. It counts as cell-based. The essentials: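 BSR T7/5 cells (T7 polymerase-expressing) transfected with plasmids for Nipah L (0.4 μg), N (1.25 μg), P (0.8 μg) plus 3.5 μg Nipah CAT minigenome reporter; controls lacked L plasmid. Compound added 2 h posttransfection in threefold dilutions (highest 30 μM), DMSO controls.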

Data set [20] deals with Measles morbillivirus. The data set can be described thus: Antiviral activity against measles virus genotype D9 assessed as reduction of virus yield. It counts as functional, organism-based. An outline of the steps:
as §3

The subject of data set [21] is Measles morbillivirus. Kind of data set: Antiviral activity against measles virus assessed as inhibition of viral H and F protein-mediated cell-cell fusion at 15 uM. It is filed as functional, organism-based. The essentials: as §2
In data set [22] the test system is Measles virus genotype D7. Kind of data set: Antiviral activity against measles virus genotype D7 assessed as reduction of virus yield. It is filed as functional, organism-based. The following applies: Measles morbillivirus. The essentials:
as §3

The next data set deals with Morbillivirus canis. The data set can be described thus: Antiviral activity against Canine distemper virus assessed as reduction of virus yield. It is filed as functional, organism-based. The essentials:
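Virus-yield dose-response: 4 × 10^5 cells/well infected at MOI 0.1 PFU/cell (CDV stocks grown on Vero-dogSLAM) with twofold compound dilutions (top 75 μM) or DMSO; kept at 37°C with compound. At 36 h, cell-associated virus titered by TCID50 (Spearman-Karber); titers normalized to DMSO; EC50 taken at 50% of DMSO yield; two experiments.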

Data set [23] concerns Measles morbillivirus. The data set can be described thus: Antiviral activity against measles virus genotype B3-2 assessed as reduction of virus yield. It counts as functional, organism-based. The essentials: as §3

On to `Cc1ccc2[nH]c(=O)c(CNS(=O)(=O)c3ccccc3)c(-c3ccccc3)c2c1`, for which the “Ratio CC50/EC50” value is reported as 4.5 in [1] and above 10 in data set [2]. In addition, the pEC50 in the data set with Measles morbillivirus [3] was 4.80. The compound also returned a CC50 in data set [4] above 150000 nM. For the same compound, the CC50 at 30 h in [5] came to 71000 nM.

On to `O=C(NC(=O)N(c1ccc(Cl)cc1)S(=O)(=O)c1ccccc1)Nc1ccccc1Cl`, for which, in [2], the “Ratio CC50/EC50” value turned out to be 43.2. Besides, in the data set with Measles morbillivirus [3], the pEC50 was 5.55. The compound also had a 50% cytotoxic concentration (CC50) in data set [4] of 121000 nM.

As for `Cc1ccc2nsnc2c1S(=O)(=O)Nc1ccc(Cl)cc1`, the “Ratio CC50/EC50” value in data set [2] turned out to be 50. For the same compound, in the data set on Measles morbillivirus [3], the negative logarithm of the EC50 (pEC50) was 5.70. This compound also came in with a CC50 in [4] of 100000 nM.

For the compound `Cn1nc(C(F)(F)F)cc1C(=O)Nc1ccc(S(=O)(=O)N2CCCC2)cc1`, the Activity with Vero turned out to be 20%; in the data set on Measles morbillivirus [7] it was 99.9%. Besides, the outcome in the data set with Escherichia phage T7, with Measles morbillivirus [16], with BSR T7/5 [19] and in the data set with Measles morbillivirus [21] was inactive. In addition, the result in the data set with Measles morbillivirus [6], with Measles morbillivirus [9], in the data set with Measles morbillivirus [10], with BSR T7/5 [13] and in the data set with Measles morbillivirus [14] was Active. Further, the pEC50 with Measles morbillivirus [8] was 6.96; in data set [11] it was 7.00; in the data set on Measles morbillivirus [12] it was 7.46; in the data set on Measles morbillivirus [15], 7.30; in the data set on Measles virus genotype A, 6.62; with Measles morbillivirus [17], 6.96. In addition, the negative-log EC50 (pEC50) is below 4.12 in [18]; 6.62 with Measles morbillivirus [3]; 7.05 with Measles morbillivirus [20]; 7.10 in data set [22]; 4.55 with Morbillivirus canis; 6.85 in the data set with Measles morbillivirus [23]. For the same compound, in [4], the 50% cytotoxic concentration (CC50) was above 300000 nM. Further, the CC50 at 30 h in data set [5] was above 500000 nM.

Usually pEC50 stands for −log10 of the EC50, conventionally taken in molar units. For orientation: CC50 means the concentration at which the toxic effect on the cells reaches its halfway point.
